# Screening results as filed in PubChem.
# KCNK3 inh: human KCNK3 channel inhibition, primary screen. O14649. CHO-KCNK3 thallium flux, FluxOR fluorescence; stronger effect = lower value. B-score at 10 µM. 340,000 compounds, 0.84% hits. AID 602410;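 active = B-score under library mean minus 4 SD, starting fluorescence ratio at most library mean plus 5 SD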;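 also: more negative B-score means stronger inhibition of thallium flux through KCNK3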
# KCNQ1 block: inhibitors of human KCNQ1 potassium channel; CHO-K1 KCNQ1, FluxOR thallium flux fluorescence; stronger effect = higher value; B-score at 10 µM; 310,000 compounds, 1.3% hits; AID 2642;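 active = compounds whose thallium flux B-score, printed positive for inhibition, exceeds three library SD while starting fluorescence stays within three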;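 also: channel opened by potassium depolarization with thallium stimulus after 20 min compound exposure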
# Target sequence (P51787 whole entry, looked up): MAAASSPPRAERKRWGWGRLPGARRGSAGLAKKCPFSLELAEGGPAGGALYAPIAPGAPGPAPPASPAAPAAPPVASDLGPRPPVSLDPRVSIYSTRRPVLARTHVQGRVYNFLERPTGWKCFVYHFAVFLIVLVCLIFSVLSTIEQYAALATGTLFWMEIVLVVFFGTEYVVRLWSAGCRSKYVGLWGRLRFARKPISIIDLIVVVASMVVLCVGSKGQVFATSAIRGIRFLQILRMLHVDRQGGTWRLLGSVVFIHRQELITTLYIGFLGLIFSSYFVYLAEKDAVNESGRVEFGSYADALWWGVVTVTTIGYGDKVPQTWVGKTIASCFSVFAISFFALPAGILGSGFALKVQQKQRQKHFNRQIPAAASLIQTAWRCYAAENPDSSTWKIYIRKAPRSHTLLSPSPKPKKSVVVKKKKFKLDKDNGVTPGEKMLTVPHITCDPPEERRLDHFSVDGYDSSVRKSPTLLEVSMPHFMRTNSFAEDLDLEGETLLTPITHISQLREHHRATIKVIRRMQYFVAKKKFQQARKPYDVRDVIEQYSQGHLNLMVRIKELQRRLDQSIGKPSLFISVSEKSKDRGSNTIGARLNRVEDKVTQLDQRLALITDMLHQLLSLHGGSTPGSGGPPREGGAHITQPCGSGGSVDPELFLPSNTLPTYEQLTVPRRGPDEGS
# KCNK9 block: inhibitors of human KCNK9 two-pore domain potassium channel; Q9NPC2; HEK293 KCNK9, FluxOR thallium flux fluorescence; stronger effect = lower value; B-score at 10 µM; 310,000 compounds, 1.2% hits; AID 488922;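 active = ratio B-score over 3 SD below the library mean, with starting fluorescence within 5 SD of its mean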;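 also: negative B-score means less thallium flux so channel inhibition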
# hERG protect: compounds protecting human hERG from proarrhythmic drug block | Q12809 | CHO-hERG, FluxOR thallium flux, dofetilide IC70 present | activation (rescue from dofetilide block), less the hit threshold, % at 10 µM | 310,000 compounds, 0.51% hits;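 active = activation above the mean of controls blocked by dofetilide plus 5 SD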;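 also: thallium influx through hERG after potassium depolarization seen as dye fluorescence rise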
# KCNQ1 pot: potentiates or activates the human KCNQ1 potassium channel; P51787; CHO-K1 KCNQ1, thallium flux FluxOR fluorescence; stronger effect = higher value; B-score at 10 µM; 310,000 compounds, 0.35% hits; AID 2648;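 active = fluorescence ratio B-score, a plate-corrected score, at least three library SD, with initial intensity B-score within 5 SD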
#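 Assay system: CHO-K1 cells stably expressing KCNQ1; Medium: assay buffer with matched DMSO; Also added: K+/Tl+ depolarizing stimulus; Dosing: single dose; Timing: dye 90 min, compound 20 min, room temperature; Measured by: kinetic FluxOR thallium fluorescence, 10-s 1-Hz baseline, 110-s post-stimulus read; Read-out: peak-minus-minimum fluorescence over initial fluorescence, negative-control normalized, B-scored.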
# KCNK9 block conf: confirmation of human KCNK9 potassium channel inhibitors | shares compounds with KCNK9 block | HEK293 KCNK9 cells, FluxOR thallium flux fluorescence | inhibition, % at 10 µM | 4,900 compounds, 43% hits | AID 492992;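 active = thallium signal inhibited by more than 5 SD of the compound-free buffer control wells, on both duplicate plates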;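 also: 0% = assay buffer control wells without compound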
# Kir2-1 spec: tests whether KCNK9 modulators also affect mouse Kir2.1; shares compounds with KCNK9 block; Kir2.1 cells, FluxOR thallium flux fluorescence; 4,900 compounds, 4% hits; inhibition, % at 10 µM;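 active = thallium signal drop more than 5 SD beyond the mean of the no-compound control wells, seen in both duplicate plates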;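 also: signal is fluorescence rise after thallium addition divided by baseline fluorescence; plate controls were assay buffer only for no effect and full block by chlorpromazine control for full effect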
# HEK293 Tl ctr: second check of KCNK9 modulator effects in non-induced HEK293 cells. inhibition, % at 10 µM. 4,900 compounds, 40% hits. shares compounds with KCNK9 block. FluxOR thallium flux;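 active = thallium signal drop beyond 5 SD of the untreated control mean, on both duplicate plates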;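 also: plate controls were buffer only IC0 wells for no effect and SID17386958 at its maximal inhibitory level for full effect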
# The depositor's hits bear a star; i = inactive; . = not tested or not shown. In the library only some 3.1% were active in any assay of this set; here they are far more common.
SMILES,KCNK3 inh,KCNQ1 block,KCNK9 block,hERG protect,KCNQ1 pot,KCNK9 block conf,Kir2-1 spec,HEK293 Tl ctr
COc1ccc(C(C)=O)cc1CSc1nc2ccccc2c(=O)n1-c1cccc(C)c1,i,i,i,-8,i,.,.,.
Cc1ccn2c(/C=N/OCc3cccc(F)c3)c(-c3ccc(Cl)cc3)nc2c1,i,i,-8.4*,-16,i,i,i,33%*
O=C(CN1CCN(c2ccccn2)CC1)N1c2ccccc2Sc2ccc(C(F)(F)F)cc21,i,i,i,-11,i,i,i,i
O=C(c1ccc2c(c1)OCO2)C1CCCN(Cc2c(F)ccc(F)c2F)C1 (centres undefined),i,i,i,-6,i,i,i,i
Cc1ccc2c(c1)N(CCC(=O)NC1CCCCC1C)C(=O)CO2 (centres undefined),i,i,i,-9,i,i,i,i
Cc1ccc(-c2ccc(C(=O)Nc3cccc(F)c3)o2)c2ccccc12,i,i,i,-17,i,i,i,i
COc1cccc(C(=O)NC(=S)Nc2ccc3c4c(cccc24)CC3)c1,i,i,i,-6,i,i,i,i
CCOc1ccccc1OCC(=O)NN1Cc2ccccc2C1=N,i,i,i,-7,i,.,.,.
Cc1ccc(CNC(=O)C2CCC(=O)N(C3CC3)C2)cc1 (centres undefined),i,i,i,-5,i,.,.,.
Cc1cc(N=Nc2ccc(C)c(N=Nc3cc(C)c(N)cc3N)c2)c(N)cc1N,i,i,i,-4,i,.,.,.
Cc1ccc(-c2noc(CN(C(=O)C(c3ccccc3)c3ccccc3)C(C)C)n2)cc1,i,i,-12*,-23,i,40%*,i,33%*
Cc1ccc(OCCCn2ccnc2)cc1C,i,i,i,-7,i,.,.,.
Cc1cccc(CN2CCN(C(=O)c3cccc4ccccc34)CC2)c1,i,i,i,-9,i,i,i,i
Cc1cccc(N2CCN(C(=O)COc3cccc4c3OC(C)(C)C4)CC2)c1C,i,i,-8.7*,-9,i,25%*,i,i
Cc1ccc(CN2CCN(C(=O)c3cccc4ccccc34)CC2)cc1,i,i,i,-11,i,.,.,.
O=C(Cc1ccc(Cl)cc1)Nc1ccc(N2CCN(C(=O)c3ccco3)CC2)c(Cl)c1,i,i,-9.8*,-2,i,30%*,35%*,i
COC(=O)C(Cc1ccc(OC(=O)c2ccc(C)cc2)cc1)N1Cc2ccccc2C1=O (centres undefined),i,i,i,-4,i,i,i,i
COc1ccc(C(=O)NCc2nnc(SCC(=O)N3CCc4ccccc43)n2Cc2ccccc2)cc1,i,i,i,-1,i,.,.,.
O=C(NCCc1c[nH]c2ccccc12)c1ccc(Br)o1,i,.,.,.,.,.,.,.
CCOC(=O)Cc1csc(NC(=O)CSc2nnc3ccccn23)n1,i,i,i,-4,i,.,.,.
COC(=O)C(NC(=O)c1ccccc1C)(Nc1ncc(S(=O)(=O)c2ccc([N+](=O)[O-])cc2)s1)C(F)(F)F (centres undefined),i,i,i,-12,i,i,i,i
CCN(CC)S(=O)(=O)c1ccc(/C=C/C(=O)Nc2cccc(F)c2)cc1,i,i,i,-10,i,.,.,.
COc1ccc(/C=C/C(=O)C2CC2)cc1COc1c(C)cccc1C,i,8*,-11*,-16,i,48%*,i,i
O=C(c1cc(COc2c(F)cccc2F)on1)N1CCC(c2ccccc2Cl)C1 (centres undefined),i,i,i,-11,i,i,43%*,i
N#Cc1nc(-c2ccc(Cl)cc2)oc1N1CCCCC1,i,i,-8.3*,-2,i,i,i,30%*
SMILES,KCNK3 inh,KCNQ1 block,KCNK9 block,hERG protect,KCNQ1 pot,KCNK9 block conf,Kir2-1 spec,HEK293 Tl ctr
CC1=NOC(=O)/C1=C\c1ccc(-c2ccc(Cl)c(C(=O)O)c2)o1,i,i,i,-10,i,.,.,.
CC(NCC(=O)NC(=O)NC1CCCC1)c1ccc(Cl)cc1Cl (centres undefined),i,i,i,-13,i,i,i,i
COc1ccccc1N1C(C)=CC(=C(C#N)c2nc3ccccc3s2)C=C1C,i,i,-8.4*,-10,i,37%*,i,70%*
CCCN(CCC)C(=O)CSc1nc2ccccc2c(=O)n1CC1COc2ccccc2O1 (centres undefined),i,i,i,-8,i,i,i,i
COc1ccc(OC)c(S(=O)(=O)N2CCN(c3c(C)cccc3C)CC2)c1,i,i,-11*,-17,i,52%*,i,34%*
COc1ccc(-c2cc(C(=O)Nc3cc(C)nn3-c3ccccc3)no2)cc1OC,i,i,i,-10,i,.,.,.
CCOc1ccc(N(CC(=O)NCc2ccc(F)cc2)C(=O)c2snc(C(N)=O)c2N)cc1,i,i,i,-1,i,.,.,.
CCN(CC)C(=O)CSc1nc(N)c(C#N)c(-c2cccs2)c1C#N,i,i,i,3,i,.,.,.
O=c1c2ccccc2ncn1-c1ccc(Br)cc1[N+](=O)[O-],i,i,i,-6,i,.,.,.
O=C1c2[nH]nc(-c3ccccc3O)c2C(c2cccc(O)c2)N1Cc1ccco1 (centres undefined),i,i,-8.4*,-15,i,26%*,i,30%*
COc1cc(C)ccc1OCc1cc(C(=O)N2CCC(c3ccc(F)cc3)C2)no1 (centres undefined),i,i,i,-8,i,i,i,i
CCN(CC)c1nc(C#N)nc(N(CC)CC)n1,i,i,i,-8,i,i,i,i
COc1ccc(NC(=O)c2ccccc2Oc2ccccc2)c(OC)c1,i,i,-8.4*,-9,i,55%*,i,30%*
COCCNC(=S)N(CCc1c(C)[nH]c2ccccc12)Cc1ccco1,i,i,i,-6,i,i,i,i
O=C(C[C@@H]1C/C=C/CCCC(=O)O[C@H](c2ccccc2)CNC1=O)N[C@H](CO)Cc1ccccc1,i,.,.,.,.,.,.,.
CCn1c(SCCOc2ccc(Cl)cc2)nnc1-c1cccs1,i,i,i,-11,i,i,i,i
